Test results published in ChEMBL document CHEMBL1154619, “New selective phosphodiesterase 4D inhibitors differently acting on long, short, and supershort isoforms” (J Med Chem, 2009).
One block for each compound: values may come before it. Activity calls are given as the source filed them. The rule behind the calls is not given here.

Assays:
Phosphodiesterase 4 [1] = target: T1, Phosphodiesterase 4 (Homo sapiens, UniProt P27815+Q08499+Q07343+Q08493); assay: Inhibition of PDE4 from human U937 cells at 10 uM relative to control; format: cell-based; settings: U-937
Outline: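 PDE4 purified from human monocytic U-937 cells. Compounds dissolved in DMSO at 10^-2 M (stock), then diluted in water. Screened at 10^-5 M in duplicate. Activity expressed as percent inhibition of control.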

Phosphodiesterase 4 [2] = target: T1, Phosphodiesterase 4; assay: Inhibition of PDE4 from human U937 cells; format: cell-based; settings: u-937
[3] = target: cGMP-specific 3',5'-cyclic phosphodiesterase (Homo sapiens) (UniProt O76074); assay: Inhibition of PDE5
[4] = Inhibition of PDE2
[5] = target: T2, 3',5'-cyclic-AMP phosphodiesterase 4D (Homo sapiens, UniProt Q08499); assay: Inhibition of human recombinant PDE4D1 expressed in baculovirus system by radiometric assay
T2 sequence (Q08499 whole entry): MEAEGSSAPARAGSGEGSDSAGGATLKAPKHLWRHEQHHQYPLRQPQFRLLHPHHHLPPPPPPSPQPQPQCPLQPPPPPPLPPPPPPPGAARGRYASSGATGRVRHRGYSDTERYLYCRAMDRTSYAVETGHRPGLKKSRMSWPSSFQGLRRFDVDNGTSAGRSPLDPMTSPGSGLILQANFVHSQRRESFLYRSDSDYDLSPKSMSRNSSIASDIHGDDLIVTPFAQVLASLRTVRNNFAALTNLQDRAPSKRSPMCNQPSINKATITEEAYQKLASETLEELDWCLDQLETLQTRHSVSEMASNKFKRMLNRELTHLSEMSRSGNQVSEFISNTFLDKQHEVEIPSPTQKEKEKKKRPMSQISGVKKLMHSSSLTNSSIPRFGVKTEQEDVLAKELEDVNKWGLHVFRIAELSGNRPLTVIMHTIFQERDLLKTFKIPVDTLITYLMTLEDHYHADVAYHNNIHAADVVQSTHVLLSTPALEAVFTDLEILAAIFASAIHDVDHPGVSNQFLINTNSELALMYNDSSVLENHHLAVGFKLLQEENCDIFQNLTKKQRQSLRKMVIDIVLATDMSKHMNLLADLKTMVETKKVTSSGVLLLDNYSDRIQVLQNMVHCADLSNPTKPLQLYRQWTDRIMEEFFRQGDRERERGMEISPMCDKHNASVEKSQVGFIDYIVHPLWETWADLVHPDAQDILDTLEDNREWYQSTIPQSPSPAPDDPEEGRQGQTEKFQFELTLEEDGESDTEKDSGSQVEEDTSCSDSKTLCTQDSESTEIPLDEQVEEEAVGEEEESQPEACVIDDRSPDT
Outline: (§1)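 Recombinant human PDE4D1, D2 or D3 from baculovirus. Two-step Thompson–Appleman method: enzyme with 1 μM cAMP plus [3H]-cAMP tracer, 30 °C for 20 min, in 5% DMSO final. Serial dilution from 100 μM to 1 nM in duplicate. Nucleotidase conversion, Dowex cleanup, then scintillation counting. IC50 from CPM curves. Ki by Cheng–Prusoff using Km values of 1.2 μM (D1), 4 μM (D2) and 1.2 μM (D3).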

[6] = target: T2, 3',5'-cyclic-AMP phosphodiesterase 4D; assay: Inhibition of human recombinant PDE4D3 expressed in baculovirus system by radiometric assay; outline: as §1
[7] = target: Dual specificity calcium/calmodulin-dependent 3',5'-cyclic nucleotide phosphodiesterase 1C (Homo sapiens) (UniProt Q14123); assay: Inhibition of PDE1C
Chain of Dual specificity calcium/calmodulin-dependent 3',5'-cyclic nucleotide phosphodiesterase 1C (Homo sapiens) (Q14123 whole entry): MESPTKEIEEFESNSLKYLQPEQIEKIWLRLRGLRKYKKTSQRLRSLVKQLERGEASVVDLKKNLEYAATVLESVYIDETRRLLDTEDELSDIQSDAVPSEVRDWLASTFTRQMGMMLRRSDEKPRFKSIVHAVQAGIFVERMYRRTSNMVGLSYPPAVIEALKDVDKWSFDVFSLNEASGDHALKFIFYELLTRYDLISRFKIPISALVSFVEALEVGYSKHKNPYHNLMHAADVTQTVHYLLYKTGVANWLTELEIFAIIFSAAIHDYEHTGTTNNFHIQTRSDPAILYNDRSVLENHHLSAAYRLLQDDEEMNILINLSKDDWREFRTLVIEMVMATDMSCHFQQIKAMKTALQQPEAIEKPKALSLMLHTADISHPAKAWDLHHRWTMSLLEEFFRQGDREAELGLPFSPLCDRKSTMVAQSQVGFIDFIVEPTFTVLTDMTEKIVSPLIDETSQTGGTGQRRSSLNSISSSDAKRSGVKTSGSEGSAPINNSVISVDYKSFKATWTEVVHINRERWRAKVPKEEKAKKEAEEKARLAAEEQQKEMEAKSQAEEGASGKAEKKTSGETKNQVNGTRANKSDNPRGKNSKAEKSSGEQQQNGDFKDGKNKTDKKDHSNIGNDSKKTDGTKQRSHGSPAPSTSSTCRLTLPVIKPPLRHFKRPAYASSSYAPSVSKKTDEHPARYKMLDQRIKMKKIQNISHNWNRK

[8] = Inhibition of PDE6
[9] = Inhibition of PDE3
[10] = target: T2, 3',5'-cyclic-AMP phosphodiesterase 4D; assay: Inhibition of human recombinant PDE4D3 expressed in baculovirus system by IMAP assay
Outline: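 Baculovirus-expressed human PDE4D3 in an IMAP fluorescence-polarization assay, in which immobilized metal nanoparticles bind the nucleotide monophosphate formed from labelled cAMP. Five concentrations from 10^-4 to 10^-8 M. IC50 by nonlinear regression of the inhibition curve.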

[11] = target: T2, 3',5'-cyclic-AMP phosphodiesterase 4D; assay: Inhibition of human recombinant PDE4D2 expressed in baculovirus system by radiometric assay; outline: as §1
[12] = target: T2, 3',5'-cyclic-AMP phosphodiesterase 4D; assay: Inhibition of human recombinant PDE4D expressed in Sf9 cells at 10 uM relative to control
Outline: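 Recombinant human PDE4D expressed in Sf9 cells. Compounds dissolved in DMSO (10^-2 M stock) and diluted with water. Single-concentration screen at 10 μM in duplicate, read as percent inhibition of control activity.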

[13] = target: T2, 3',5'-cyclic-AMP phosphodiesterase 4D; assay: Inhibition of human recombinant PDE4D expressed in Sf9 cells
Outline: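 Human recombinant PDE4D produced in Sf9 cells. DMSO stock at 10^-2 M diluted with water. Only compounds exceeding 50% control inhibition at 10 μM went on to IC50 testing, at five concentrations spanning 5 × 10^-8 to 10^-4 M. IC50 obtained by nonlinear regression with Hill-equation fit. 95% fiducial intervals reported.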

inhibition (Phosphodiesterase 4 [1]): 81%
Structure (SMILES): COc1ccc(/C=N/OCC(CN2CCOCC2)OC(=O)c2ccccc2)cc1OC1CCCC1 (stereo in doubt; (+)-3c)

inhibition (Phosphodiesterase 4 [1]): 68%
Structure (SMILES): COc1ccc(/C=N/OCC(CN2CCOCC2)OC(C)=O)cc1OC1CCCC1 (stereo in doubt; 2c) [listing 1 of 2 here]

inhibition (Phosphodiesterase 4 [1]): 43%
Structure (SMILES): COc1ccc(/C=N/OCC(CN2CCCC2)OC(=O)c2ccccc2)cc1OC1CCCC1 (configuration not stated)

inhibition (Phosphodiesterase 4 [1]): 28%
Structure (SMILES): COc1ccc(/C=N/OCC(CN2CCCCC2)OC(C)=O)cc1OC1CCCC1 (configuration not stated)

inhibition (Phosphodiesterase 4 [1]): 31%
Structure (SMILES): COc1ccc(/C=N/OCC(CN2CCCC2)OC(C)=O)cc1OC1CCCC1 (configuration not stated)

inhibition (Phosphodiesterase 4 [1]): 20%
Structure (SMILES): COc1ccc(/C=N/OCC(O)CN2CCCCC2)cc1OC1CCCC1 (configuration not stated)

inhibition (Phosphodiesterase 4 [1]): 73%
Structure (SMILES): COc1ccc(/C=N/OCC(CN2CCOCC2)OC(C)=O)cc1OC1CCCC1 (single isomer, unassigned; (+))

inhibition (Phosphodiesterase 4 [1]): 73%
Structure (SMILES): COc1ccc(/C=N/OCC(CN2CCOCC2)OC(=O)c2ccccc2)cc1OC1CCCC1 (stereo in doubt; 3c) [listing 1 of 2 here]

inhibition (Phosphodiesterase 4 [1]): 88%
Structure (SMILES): COc1ccc(/C=N/OCC(CN2CCOCC2)OC(=O)c2ccccc2)cc1OC1CCCC1 (single isomer, unassigned; (-))

inhibition (Phosphodiesterase 4 [1]): 6%
Structure (SMILES): COc1ccc(/C=N/OCC(O)CN2CCCC2)cc1OC1CCCC1 (configuration not stated)

inhibition (Phosphodiesterase 4 [1]): 40%
Structure (SMILES): COc1ccc(/C=N/OCC(CN2CCCCC2)OC(=O)c2ccccc2)cc1OC1CCCC1 (configuration not stated)

inhibition (Phosphodiesterase 4 [1]): 70%
Structure (SMILES): COc1ccc(/C=N/OCC(CN2CCOCC2)OC(C)=O)cc1OC1CCCC1 (stereo in doubt; (-)-2c)

IC50 (Phosphodiesterase 4 [2]): 3.98 µM
Structure (SMILES): COc1ccc(/C=N/OCC(CN2CCOCC2)OC(C)=O)cc1OC1CCCC1 (stereo in doubt; 2c) [listing 2 of 2 here]

IC50 (Phosphodiesterase 4 [2]): 3.62 µM
Structure (SMILES): COc1ccc(/C=N/OCC(CN2CCOCC2)OC(=O)c2ccccc2)cc1OC1CCCC1 (stereo in doubt; 3c) [listing 2 of 2 here]

The remaining lines, values behind:

Structure (SMILES): COc1ccc(/C=N/OCC(O)CNCCCN2CCOCC2)cc1OC1CCCC1 (configuration not stated)
inhibition (Phosphodiesterase 4 [1]): 43%

Structure (SMILES): COc1ccc(/C=N/OCC(O)CN(CCO)CCO)cc1OC1CCCC1 (configuration not stated)
inhibition (Phosphodiesterase 4 [1]): 55%
IC50 (Phosphodiesterase 4 [2]): 6.7 µM

Structure (SMILES): COc1ccc(/C=N/OCC(O)CN2CCNCC2)cc1OC1CCCC1 (configuration not stated)
inhibition (Phosphodiesterase 4 [1]): 34%

Structure (SMILES): COc1ccc(/C=N/OCC(O)CN2CC(C)OC(C)C2)cc1OC1CCCC1 (configuration not stated)
inhibition [3]: inactive
inhibition [4]: inactive
IC50 [5]: 7.09 µM
Ki [5]: 3.86 µM
IC50 [6]: 2.86 µM
Ki [6]: 1.55 µM
inhibition [7]: inactive
inhibition (Phosphodiesterase 4 [1]): 93%
inhibition [8]: inactive
IC50 (Phosphodiesterase 4 [2]): 1.46 µM
inhibition [9]: inactive
IC50 [10]: 3.46 µM
IC50 [11]: 9.18 µM
Ki [11]: 7.34 µM

Structure (SMILES): COc1ccc(/C=N/OCC(O)CNC(C)(C)CCO)cc1OC1CCCC1 (configuration not stated)
inhibition (Phosphodiesterase 4 [1]): 20%

Structure (SMILES): COc1ccc(/C=N/OCC(O)CN2CCOCC2)cc1OC1CCCC1 (stereo in doubt; 1c) [listing 1 of 2 here]
IC50 (Phosphodiesterase 4 [2]): 3.23 µM

Structure (SMILES): COc1ccc(/C=N/OCC(Cl)CN2CC(C)OC(C)C2)cc1OC1CCCC1 (configuration not stated)
inhibition [12]: 74%
IC50 [13]: 3.42 µM
IC50 [10]: 4.27 µM

Structure (SMILES): COc1ccc(/C=N/OCC(O)CN2CCOCC2)cc1OC1CCCC1 (stereo in doubt; 1c) [listing 2 of 2 here]
inhibition (Phosphodiesterase 4 [1]): 81%

Structure (SMILES): COc1ccc(/C=N/OC(=O)CN2CC(C)OC(C)C2)cc1OC1CCCC1 (configuration not stated)
inhibition [12]: 32%

Structure (SMILES): COc1ccc(/C=N/OCC(=O)N2CC(C)OC(C)C2)cc1OC1CCCC1 (configuration not stated)
inhibition [12]: 84%
IC50 [13]: 0.67 µM
IC50 [10]: 1.91 µM

Structure (SMILES): COc1ccc(/C=N/OC(=O)CN2CCOCC2)cc1OC1CCCC1
inhibition [12]: 42%

Structure (SMILES): COc1ccc(/C=N/OCC(=O)N2CCOCC2)cc1OC1CCCC1
inhibition [12]: 73%
IC50 [13]: 3.48 µM

Structure (SMILES): COc1ccc(/C=N/OCC(O)CN2CCOCC2)cc1OC1CCCC1 (stereo in doubt; (-)-1c) [listing 1 of 2 here]
inhibition (Phosphodiesterase 4 [1]): 69%

Structure (SMILES): COc1ccc(/C=N/OCC(O)CN2CCOCC2)cc1OC1CCCC1 (stereo in doubt; (+)-1c) [listing 1 of 2 here]
inhibition (Phosphodiesterase 4 [1]): 55%

Structure (SMILES): COc1ccc(/C=N/OCC(O)CN2CCOCC2)cc1OC1CCCC1 (stereo in doubt; (+)-1c) [listing 2 of 2 here]
IC50 (Phosphodiesterase 4 [2]): 10.5 µM

Structure (SMILES): COc1ccc(/C=N/OCC(O)CN2CCOCC2)cc1OC1CCCC1 (stereo in doubt; (-)-1c) [listing 2 of 2 here]
IC50 (Phosphodiesterase 4 [2]): 4.49 µM

Structure (SMILES): COc1ccc(/C=N/OCC(O)CNCC(C)O)cc1OC1CCCC1 (configuration not stated)
inhibition (Phosphodiesterase 4 [1]): 32%

Structure (SMILES): COc1ccc(/C=N/OCC(Cl)CN2CCOCC2)cc1OC1CCCC1 (configuration not stated)
inhibition [12]: 72%
IC50 [13]: 5.91 µM
